Source: publication PMC3384366 (International Journal of Nanomedicine, 2012)

Legend:
[1] = Oral pharmacokinetics of curcumin in plasma of freely mobile rats; format: in vivo, Male Sprague-Dawley rats; conditions: for AUC/dose: mean ± SEM, n = 4
Summary of the method: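 Male Sprague-Dawley rats (215 ± 10 g) had jugular catheters placed under pentobarbital (50 mg/kg ip) and were used freely moving one day later. They were dosed by gavage at 1 g/kg. Heparinized jugular blood was drawn from 15 to 480 min, and plasma was stored at −20°C. Samples were assayed by HPLC with an internal standard (425 nm; acetonitrile/10 mM phosphate pH 3.5). Noncompartmental analysis, n = 4.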

[2] = Cumulative excretion of curcumin in feces and urine; format: in vivo, Male Sprague-Dawley rats; conditions: rat, oral, 1 g/kg; collected up to 72 hours
[3] = tested on: reverted rat gut sacs; experiment: Ex vivo curcumin absorption using reverted rat gut sacs; format: in vitro ADME, Male Sprague-Dawley rats; conditions: serosal fluid + sac tissue; 100 μg/mL, 60 minutes, 37°C; mean ± SE, n = 4
Summary of the method: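 Rats (210 ± 10 g) killed by i.p. urethane/α-chloralose overdose. Small intestine rinsed with 0.9% saline, split into duodenum, jejunum and ileum in 37°C TC-199 (pH 7.4), everted, and tied into ~2 cm medium-filled sacs. Sacs shaken at 37°C in TC-199 with added 100 μg/mL test compound or nanoformulation, 1 h. Serosal fluid and acetonitrile-homogenized tissue protein-precipitated with internal standard, then analysed by HPLC; amounts summed.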

[4] = male, Sprague-Dawley, rat, plasma, po, 1 g/kg

SMILES: COc1cc(/C=C/C(=O)CC(=O)/C=C/c2ccc(O)c(OC)c2)ccc1O [Curcumin]
- AUC [1, 4]: 104 ng·h/mL
- Cmax [1, 4]: 28 ± 10 ng/mL
- Tmax [1, 4]: 45 min
- Time for which curcumin could be detected in plasma after oral ingestion ([1]; rat plasma, oral, 1 g/kg (b48 prints 1 mg/kg)): 6 h
- AUC/dose ([1]; rat plasma, oral, 1 g/kg): 0.0062 ± 0.003
- AUC/dose ([1]; rat plasma, oral, 1 g/kg, listed as curcumin alone): 0.0062
- Accumulated percentage of curcumin in urine [2]: ~0%
- Accumulated percentage of unabsorbed curcumin in feces [2]: ~90%
- Curcumin amount after incubation, duodenum [3]: 0.47 ± 0.04 µg
- Curcumin amount after incubation, ileum [3]: 0.85 ± 0.02 µg
- Curcumin amount after incubation, jejunum [3]: 1.01 ± 0.05 µg
